From ChEMBL document CHEMBL3112470, “Design and synthesis of N₁-aryl-benzimidazoles 2-substituted as novel HIV-1 non-nucleoside reverse transcriptase inhibitors” (Bioorg Med Chem, 2014) come the findings set out here.

As usually defined, the IC50 is the point on the concentration scale where inhibition reaches its midpoint. What is called CC50 is the concentration giving 50% cytotoxicity. One may read the EC50 as the concentration giving half of the maximal effect.

Active and inactive are the calls of the source. The rule behind the calls is not given here. Bounds are passed on as bounds.

Data set [1] has as its system Human immunodeficiency virus 2. Kind of data set: Antiviral activity against HIV-2 ROD. It is filed as functional, organism-based. To be noted: ISOLATE ROD.
For data set [2], the target named is Human immunodeficiency virus type 1 reverse transcriptase (Human immunodeficiency virus 1, UniProt Q72547). Kind of data set: Inhibition of GST-tagged recombinant wild type HIV-1 reverse transcriptase p66/p51 RNA-dependent DNA polymerase activity expressed in Escherichia coli JM109 using dTTP as substrate after 40 mins by spectrofluorometric analysis.
Data set [3] in a line: Selectivity index, ratio of CC50 for human MT4 cells to EC50 for HIV-1 3B. It is filed as toxicity, cell-based. To be noted: read-out: Ratio CC50/EC50. In outline:
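Calculated as CC50/EC50, both from MT-4 cells: CC50 from the parallel viability assay, EC50 from the 5-day HIV-1 IIIB cytopathicity assay.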

Data set [4] in a line: Cytotoxicity against human MT4 cells assessed as cell viability. It is filed as cell-based. In outline: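 Uninfected MT-4 cells run in parallel with the antiviral assay. CC50 = concentration reducing MT-4 cell viability by 50%.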
In data set [5] the test system is Human immunodeficiency virus 1. The data set can be described thus: Antiviral activity against NNRTI-resistant HIV-1 RES056 harboring reverse transcriptase K103N/Y181C double mutant. The class given is functional, organism-based. A digest of the protocol: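 MT-4 cells were infected with virus at about 100 times the CCID50 per ml of cell suspension and mixed with serial compound dilutions. They were incubated 5 days at 37 °C, then viable cells were counted. EC50 is the concentration that reduces virus-induced cytopathic effect by 50%. Cytotoxicity was measured in parallel in MT-4 cells.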

Data set [6] relates to Human immunodeficiency virus 1. Kind of data set: Antiviral activity against HIV-1 3B infected in human MT4 cells assessed as inhibition of virus-induced cytopathic effect after 5 days. The class given is functional, organism-based. To be noted: Human immunodeficiency virus 1, 3B, MT4, 120 h. A digest of the protocol: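 MT-4 cells infected with HIV-1 IIIB at ~100 times the CCID50 per ml, mixed 1:1 with serial compound dilutions, incubated at 37 °C for 5 days. Viable cell number then determined. EC50 = concentration reducing virus-induced cytopathicity by 50%.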
On the technique in general: Damage to the host cells serves as the signal in cytopathic effect assays.

Regarding `COC(=O)c1ccc(NC(=O)CSc2nc3ccc(Cl)cc3n2S(=O)(=O)c2cc(C)cc(C)c2)c(Cl)c1`, the outcome in data set [1] and in data set [5] was inactive. In addition, the IC50 in data set [2] is 37.6 µM. Also, in data set [3], the selectivity ratio was at least 27. In addition, in data set [4], the CC50 is at least 130 µM. The EC50 in data set [6] came to 4.82 µM.

Consider `Cc1cc(C)cc(Cn2c(SCC(=O)Nc3ccc(C)cc3Cl)nc3ccccc32)c1`, for which the result in data set [1] and in data set [5] was inactive. In addition, the IC50 in data set [2] worked out at 179 µM. Moreover, in data set [3], the selectivity ratio was determined as 32.1. Besides, the CC50 in data set [4] amounted to 49.1 µM. For the same compound, in data set [6], the EC50 was found to be 1.53 µM.

Regarding `Cc1cc(C)cc(S(=O)(=O)n2c(SCC(=O)Nc3ccc(C)cc3Cl)nc3ccc(Cl)cc32)c1`, the outcome in data set [1] and in data set [5] was inactive. Besides, the IC50 in data set [2] turned out to be 46.4 µM. Moreover, the selectivity ratio in data set [3] is over 149. Besides, the CC50 in data set [4] was over 234 µM. The EC50 in data set [6] worked out at 1.57 µM.

Regarding `Cc1cc(C)cc(Cn2c(SCC(=O)Nc3ccc(S(N)(=O)=O)cc3Cl)nc3ccc(Cl)cc32)c1`, the outcome in data set [1] and in data set [5] was inactive. Besides, the IC50 in data set [2] was determined as 86.6 µM. For the same compound, the selectivity ratio in data set [3] was under 1. The CC50 in data set [4] was at least 18.6 µM. Further, the EC50 in data set [6] was at least 22.6 µM.

On to `Cc1cc(C)cc(Cn2c(SCC(=O)Nc3ccc(C)cc3Cl)nc3ccc(Cl)cc32)c1`, for which the result in data set [1] and in data set [5] was inactive. For the same compound, in data set [2], the IC50 is over 248 µM. Moreover, the selectivity ratio in data set [3] is under 1. In addition, the CC50 in data set [4] came to 79.3 µM. Also, in data set [6], the EC50 was over 79.3 µM.
